Hits are enriched below; roughly 2.6% of the tested compounds scored in any of these assays.
Calb FLC: C. albicans growth modulation with fluconazole | C. albicans CaCi-2 (fluconazole-resistant clinical isolate) + fluconazole, Alamar Blue growth, 48 h | growth inhibition, % (concentration not given with the values) | actives 0.57% (n = 300,000);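 active means growth inhibition above about 58% in most replicates, limit read from the data, passing the limit was not always enough; inconclusive means exactly half the replicates above a set limit; inactive means most replicates below a set limit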;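 further: all wells also contain fluconazole at 8 µg/ml as a sub-toxic cotreatment; 0% = median of DMSO wells and 100% = median of geldanamycin control wells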
ARFGAP1 inhibitor: inhibits rat ARF GTPase activating protein 1; Q62848; actives 0.26% (n = 360,000); AID 651572; Arfgap1-stimulated ARF1 GTP hydrolysis, GDP FP detection; inhibition, % at 16.5 µM;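 active means inhibition above a per-plate limit, mean inhibition of low control wells plus 3 SD, cut at about 25% in these data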;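 further: 0% = DMSO wells with enzyme and 100% = wells lacking Arfgap1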
Target sequence (Q62848 1-136 limits assumed): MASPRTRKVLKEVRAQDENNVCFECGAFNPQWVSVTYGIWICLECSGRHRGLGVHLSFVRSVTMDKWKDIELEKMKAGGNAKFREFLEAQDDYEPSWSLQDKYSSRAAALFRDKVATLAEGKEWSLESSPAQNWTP
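Repeats: one replicate per compound; assay system: rat Arfgap1 catalytic domain, aa 1-136; times: enzyme reaction 120 min at 25 °C after 20 min preincubation; detection: FP of antibody-bound GDP Alexa 633 tracer, ex 620/em 688 nm; benchmarks: high control wells lacking Arfgap1, low control full reaction with DMSO; reagent: human ARF1(Δ1-17)-GTP substrate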
VIM-2 inhibitor: blocks Pseudomonas aeruginosa VIM-2 metallo-beta-lactamase. purified VIM-2, nitrocefin hydrolysis, epi-absorbance fluorescence. inhibition, % at 5.6 µM. actives 0.89% (n = 290,000). AID 1527;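 active means inhibition above the mean of all tested compounds plus 3 SD, cutoff set per screening run, cut at about 7.5% in these data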;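 further: red hydrolysis product quenches plate fluorescence so inhibitors raise well fluorescence; 0% = enzyme with DMSO and 100% = DMSO without enzyme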
ASAP1 GAP inh: blocks human ASAP1-stimulated Arf1 GTP hydrolysis. GDP FP detection. inhibition, % at 16.5 µM. actives 0.19% (n = 360,000). AID 624377; in the data active means inhibition above about 25%;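 further: 0% = vehicle with enzyme and substrate and 100% = no enzyme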
Target sequence (Q9ULH1 325-724 limits assumed): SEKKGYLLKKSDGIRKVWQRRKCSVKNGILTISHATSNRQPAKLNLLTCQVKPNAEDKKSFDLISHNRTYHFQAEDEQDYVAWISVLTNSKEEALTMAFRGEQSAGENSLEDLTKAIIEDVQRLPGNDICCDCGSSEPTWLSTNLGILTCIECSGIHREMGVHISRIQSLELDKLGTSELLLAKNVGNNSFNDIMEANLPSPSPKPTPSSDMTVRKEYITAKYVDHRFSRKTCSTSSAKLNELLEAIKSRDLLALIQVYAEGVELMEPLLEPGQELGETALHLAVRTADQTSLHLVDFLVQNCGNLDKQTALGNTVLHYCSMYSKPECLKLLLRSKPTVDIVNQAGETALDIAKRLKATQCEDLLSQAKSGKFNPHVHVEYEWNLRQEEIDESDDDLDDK
PHOSPHO1 block: blocks human PHOSPHO1 phosphatase activity. recombinant PHOSPHO1, absorbance phosphatase assay. inhibition, % at 13.3 µM. actives 1.1% (n = 290,000). AID 1565; in the data active means inhibition above about 60%
IMP-1 inh: inhibitors of Pseudomonas aeruginosa IMP-1 metallo-beta-lactamase | actives 0.45% (n = 290,000) | purified IMP-1, nitrocefin hydrolysis, epi-absorbance fluorescence | inhibition, % at 5.6 µM;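 active means inhibition above the mean plus 3 SD of all compounds in the same screening run, cut at about 4.5% in these data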;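 further: 0% = IMP-1 with DMSO and 100% = DMSO wells lacking enzyme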
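system = purified recombinant IMP-1 beta-lactamase | amount = 0.2 nM IMP-1, as dispensed | medium = HEPES buffer pH 7.1 with ZnSO4 and Brij 35 | times = 25 °C, 15 min preincubation, 25 min reaction | detection = plate fluorescence quenching by hydrolysis product, ex 480/em 530 nm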
Starred values were filed as active, the others as inactive; ? = inconclusive; . = no result shown.

SMILES	Calb FLC	ARFGAP1 inhibitor	VIM-2 inhibitor	ASAP1 GAP inh	PHOSPHO1 block	IMP-1 inh
CCCCc1c(O)nc(SCC(=O)c2ccccc2)[nH]c1=O	2	3	0	-15	14	12*
CC(=O)Nc1ccc(NC(=O)c2ccco2)cc1	24	2	-3	17	-12	-3
O=C(N/N=C/c1ccc(O)c(O)c1O)/C(=C/c1ccc([N+](=O)[O-])cc1)NC(=O)c1ccccc1	104*	-18	-3	-15	12	-5
Cc1ccccc1C(=O)Nc1nnc(-c2ccc(F)cc2)o1	89*	-11	-2	8	-5	-4
COc1ccc(C2CC(=O)C(c3cccc(Cl)c3)=CN2Cc2ccccc2)cc1 (stereo unspecified)	.	-1	.	10	.	.
COc1ccc(OC)c(S(=O)(=O)NCC2CCN(C(=O)C(=O)c3cccs3)CC2)c1	.	-1	.	0	.	.
COc1ccc(-c2n(CC(=O)OC3CC(C)CCC3C(C)C)c3ccccc3[n+]2C)cc1 (stereo unspecified)	95*	0	-3	9	49	-3
O=C(N[C@H](C(=O)N1CCC[C@H]1C(=O)NC1CCCC1)C1CCCCC1)c1nccs1	.	3	.	-4	.	.
CSc1ccccc1OCc1cc(C(=O)N(C)C(C)c2ccccn2)no1 (stereo unspecified)	-4	-5	-1	-6	61*	-3
CCCCC(=O)Nc1nc(C)c(-c2csc(Nc3ccccc3OC)n2)s1	-5	3	-1	-2	94*	-3
Cc1cc(/C=C2\SC(=S)NC2=O)c(C)n1-c1ccccc1	27	3	2	-15	-48	-3
O=Nc1c(O)n(Cc2cccc(Cl)c2)c2ccccc12	84*	3	-2	-8	33	-5
COc1ccc2cc1Oc1ccc(cc1)CC1c3c(cc(OC)c4c3Oc3cc5c(cc3O4)CCNC5C2)CCN1C (stereo unspecified)	9	.	6	.	20	4.6*
O=C(O)Cn1cc(C(=S)N2CCOCC2)c2ccccc21	-6	-10	2	-7	88*	-1
CN1OC[C@@H]2CN[C@H](c3ccc(-n4ccnc4)cc3)C[C@@H]21	.	-1	.	-10	.	.
Cc1cccc(C(=O)n2c(=S)nc3ccccn32)c1	4	.	0	.	85*	-1
N#CC1=C(N)SC(N)=C(C#N)C1c1ccnc2ccccc12	0	9	1	15	76*	-3
COc1cc2c(c(OC)c1OC)C1(CCCCC1)CC2NS(=O)(=O)C(C)C (stereo unspecified)	.	2	.	12	.	.
Cc1cc(C)c(NC(=O)CN(C)CC(=O)Nc2cccc(S(=O)(=O)N(C)c3ccccc3)c2)c(C)c1	.	0	.	-14	.	.
CC(=NCCCn1ccnc1)C1=C(O)c2ccccc2C1=O	13	-3	12*	-2	56	-4
O=C(NCc1ccc(F)cc1)c1cc(C2CCCCN2C(=O)CCCc2ccccc2)on1 (stereo unspecified)	.	17	.	-2	.	.
O=C1NC(=Nc2ccccc2Cl)S/C1=C\c1cccc([N+](=O)[O-])c1O	95*	-27	-3	-17	.	-8
CN(c1ccc(C(=O)Nc2cccnc2)cc1)S(=O)(=O)c1ccccc1	-1	-7	-2	1	-36	-3
CCCC(=O)OC[C@H]1CN(C2CCCC2)S(=O)(=O)c2c(Oc3ccccc3)cccc2O1	.	11	.	-5	.	.
CCOC(=O)c1c(S(=O)(=O)Nc2ccccn2)c(C)n(C)c1C	1	-9	-2	-4	65*	-2
SMILES	Calb FLC	ARFGAP1 inhibitor	VIM-2 inhibitor	ASAP1 GAP inh	PHOSPHO1 block	IMP-1 inh
COCc1[nH]nc2c1C(c1ccc(F)cc1)N(c1ccc(OC)cc1)C2=O (stereo unspecified)	.	0	.	12	.	.
CCN(CC)c1ccc(/C=N/Nc2nc3ccccc3[nH]2)c(O)c1	98*	3	-4	0	14	-4
O=c1c2ccc(Cl)cc2nc(-c2cccc(C(F)(F)F)c2)n1O	79*	-13	-2	0	17	0
Nc1[nH]c(C(=O)c2ccc(Br)cc2)c(-c2cccc3ccccc23)c1C(=O)NCCc1c[nH]c2ccccc12	.	17	.	9	.	.
S=C1SCN(Cc2ccccn2)CN1Cc1ccco1	-15	3	-2	1	94*	-2
CCCC(C)C(=O)NC1CCCCN(C)C1=O (stereo unspecified)	.	6	.	0	.	.
O=C(CSc1ncccn1)N1CCN(C(c2ccccc2)c2ccccc2)CC1	9	3	-3	-5	86*	-3
Cc1cc2ncn(S(=O)(=O)N3CCOCC3)c2cc1C	5	11	0	-4	25	4.5*
O=C(CSc1nccn1-c1ccc(Cl)cc1)NCc1ccc2c(c1)OCO2	-4	-2	-1	3	68*	-5
Cc1cccn2c(=O)c3cc(C(=O)NCC4CCCO4)c(=N)n(CCc4ccccc4)c3nc12 (stereo unspecified)	-12	13	0	-13	46	-4
COCCCNc1nc2nonc2nc1N1CCC(C(C)N2CCOCC2)CC1 (stereo unspecified)	-7	12	-2	-2	70*	-1
CC(Oc1ccc(Cl)cc1Cl)c1ccnc2nc(N3CCOCC3)nn12 (stereo unspecified)	-6	-2	-2	-9	8	-1
Cc1ccc(C(=O)/C=C/c2c[nH]c3ccccc23)cc1	24	2	0	-9	54	-4
CCOc1ccc(Nc2nc(Cc3nnc(SCC(=O)NC4CCCCC4)n3C)cs2)cc1	9	2	-7	1	15	-6
Cc1sc(-c2ccncc2)nc1OC(=O)c1cc(Cl)cc(Cl)c1	9	-5	-2	0	17	5.7*
O=c1c2[nH]c3ccc(Br)cc3c2ncn1CCCn1ccnc1	-7	-2	5	-5	6	5.9*
Cc1ccc(NC(=S)NCc2ccc3[nH]c4c(c3c2)CCCC4)cc1	-9	0	1	4	-4	-1
COC(=O)[C@]1(Cc2ccccc2)NC=C(C(=O)c2ccc(F)cc2)[C@@H]1c1ccccc1	.	-10	.	-3	.	.

Compound activity as filed in PubChem BioAssay.
